Assay results from ChEMBL document CHEMBL1154772, “Synthesis and in vitro evaluation of N-substituted maleimide derivatives as selective monoglyceride lipase inhibitors” (J Med Chem, 2009).

How the values were obtained:
Monoglyceride lipase = molecular target: T1, Monoglyceride lipase (Homo sapiens, UniProt Q99685); experiment: Inhibition of human MGL
T1 sequence (Q99685 whole entry): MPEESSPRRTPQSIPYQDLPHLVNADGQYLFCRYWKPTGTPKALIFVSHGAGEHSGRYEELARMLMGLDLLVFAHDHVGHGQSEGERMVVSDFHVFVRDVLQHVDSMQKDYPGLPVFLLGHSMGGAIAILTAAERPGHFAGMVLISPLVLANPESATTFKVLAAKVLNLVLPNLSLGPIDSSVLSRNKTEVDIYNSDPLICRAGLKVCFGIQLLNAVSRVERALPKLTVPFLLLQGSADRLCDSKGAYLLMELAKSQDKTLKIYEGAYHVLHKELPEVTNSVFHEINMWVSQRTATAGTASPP
How it was run: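 Purified recombinant human MGL (5 ng) in 50 mM Tris pH 8.0, 0.1% BSA with compound or DMSO vehicle. [3H]-2-OG (10 μM) hydrolysis run 10 min at 37 °C, stopped with ice-cold methanol-chloroform 1:1. Aqueous-phase radioactivity read by liquid scintillation, no-enzyme blanks subtracted.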

Homo sapiens = species: Homo sapiens; experiment: Selectivity ratio of IC50 for human FAAH to IC50 for human MGL
How it was run: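 Ratio of IC50 against human FAAH ([3H]anandamide hydrolysis) to IC50 against purified human MGL ([3H]-2-OG hydrolysis), each from three independent experiments in duplicate.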

[1] = molecular target: T2, Monoglyceride lipase (Homo sapiens) (UniProt Q99685); experiment: Inhibition of [3H]2-OG binding to human MGL at 20 times IC50 treated for 1 hr before addition of 2-OG by liquid scintillation counting
T2 sequence (whole entry): T1 sequence (Q99685 whole entry)

Work on `CCCCC/C=C\C/C=C\C/C=C\C/C=C\CCCC(=O)C(F)(F)F` [ARACHIDONYL TRIFLUOROMETHYLKETONE] yielded an IC50 (Monoglyceride lipase) of 6.31 µM, a Ratio IC50 (Homo sapiens) of 0.002 and an inhibition [1] of 26%.
